Source: ChEMBL document CHEMBL3352070, “Dammarane triterpenes as potential SIRT1 activators from the leaves of Panax ginseng” (J Nat Prod, 2014)
Active and inactive are the calls of the source. The rule behind the calls is not given here.

Legend:
[1] = test system: HEK293; experiment: Toxicity against HEK293 cells at 10 to 20 ug/ml; type: cell-based; details: human
[2] = target: T1, NAD-dependent protein deacetylase sirtuin-1 (Homo sapiens) (UniProt Q96EB6); experiment: Activation of SIRT1 (unknown origin) expressed in HEK293 cells assessed as increase in NAD+/NADH ratio at 2.5 to 5 ug/mL after 12 hrs; type: cell-based
T1 sequence (whole entry): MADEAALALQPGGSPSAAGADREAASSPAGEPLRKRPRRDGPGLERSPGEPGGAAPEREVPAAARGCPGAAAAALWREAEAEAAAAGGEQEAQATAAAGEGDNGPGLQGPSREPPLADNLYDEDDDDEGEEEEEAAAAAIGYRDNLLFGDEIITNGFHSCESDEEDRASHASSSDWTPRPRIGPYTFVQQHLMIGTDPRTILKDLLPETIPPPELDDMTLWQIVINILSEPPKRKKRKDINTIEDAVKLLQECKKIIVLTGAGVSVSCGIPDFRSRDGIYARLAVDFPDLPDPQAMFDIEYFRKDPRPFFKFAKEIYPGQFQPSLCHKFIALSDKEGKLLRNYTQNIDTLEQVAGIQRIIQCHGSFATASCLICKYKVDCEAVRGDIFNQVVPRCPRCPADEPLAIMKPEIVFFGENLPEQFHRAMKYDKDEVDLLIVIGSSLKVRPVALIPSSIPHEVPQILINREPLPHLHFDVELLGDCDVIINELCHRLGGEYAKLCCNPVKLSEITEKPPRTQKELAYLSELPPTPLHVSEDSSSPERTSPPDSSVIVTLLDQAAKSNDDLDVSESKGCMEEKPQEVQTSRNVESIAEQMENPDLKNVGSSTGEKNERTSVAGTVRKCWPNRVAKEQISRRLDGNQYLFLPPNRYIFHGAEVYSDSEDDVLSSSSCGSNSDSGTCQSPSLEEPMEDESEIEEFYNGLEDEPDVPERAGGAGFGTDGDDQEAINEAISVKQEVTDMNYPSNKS
Outline: (§1)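 HEK293 cells grown in DMEM with 10% FBS at 37 °C, 5% CO2, and treated with compound for 12 h. NAD+/NADH ratio measured in whole-cell extracts with a red-fluorescence NAD/NADH quantitation kit.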

[3] = target: T1, NAD-dependent protein deacetylase sirtuin-1 (Homo sapiens); experiment: Activation of flag-tagged SIRT1 (unknown origin) expressed in HEK293 cells at 2.5 to 5 ug/mL after 12 hrs by SIRT1-p53 luciferase reporter gene based assay; type: cell-based
[4] = target: T1, NAD-dependent protein deacetylase sirtuin-1 (Homo sapiens); experiment: Activation of SIRT1 (unknown origin) at 10 to 20 ug/mL using Fluor de Lys-SIRT1 peptide by in vitro enzyme-based SIRT1-NAD/NADH assay
Outline: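 SIRT1 enzyme at 0.02 U/μL in Tris-HCl pH 8.0 buffer with BSA, MgCl2, KCl and NaCl, preincubated with compound for 5 min at room temperature. Reaction started with 500 μM NAD+ and 100 μM Fluor de Lys-SIRT1 substrate (stock solution), run 1 h at room temperature. Quenched with Developer II plus 2 mM nicotinamide for 30 min, then fluorescence read at ex 360/em 450 nm. DMSO and no-enzyme controls.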

[5] = target: T1, NAD-dependent protein deacetylase sirtuin-1 (Homo sapiens); experiment: Activation of flag-tagged SIRT1 (unknown origin) expressed in HEK293 cells after 12 hrs by SIRT1-p53 luciferase reporter gene based assay; type: cell-based
[6] = target: T1, NAD-dependent protein deacetylase sirtuin-1 (Homo sapiens); experiment: Activation of flag-tagged SIRT1 (unknown origin) expressed in HEK293 cells at 10 to 20 ug/mL after 12 hrs by SIRT1-p53 luciferase reporter gene based assay; type: cell-based
[7] = target: T1, NAD-dependent protein deacetylase sirtuin-1 (Homo sapiens); experiment: Activation of SIRT1 (unknown origin) expressed in HEK293 cells assessed as increase in NAD+/NADH ratio at 10 to 20 ug/mL after 12 hrs; type: cell-based; outline: as §1

| Structure (SMILES) | Activity [6] | Activity [7] | Activity [1] | Activity [2] | Activity [3] | Activity [4] | Activity [5] |
| --- | --- | --- | --- | --- | --- | --- | --- |
| CC(C)=CC/C=C(\C)[C@H]1CC[C@]2(C)[C@@H]1[C@H](O)C[C@@H]1[C@@]3(C)CC[C@H](O)C(C)(C)[C@@H]3[C@@H](O)C[C@]12C | – | – | Toxic | Active | Active | Dose-dependent effect | – |
| CC(C)=CCC[C@@](C)(O)[C@H]1CC[C@]2(C)[C@@H]1[C@H](O)C[C@@H]1[C@@]3(C)CC[C@H](O[C@@H]4O[C@H](CO)[C@@H](O)[C@H](O)[C@H]4O[C@@H]4O[C@H](CO)[C@@H](O)[C@H](O)[C@H]4O)C(C)(C)[C@@H]3CC[C@]12C | – | – | – | – | – | – | Dose-dependent effect |
| CC(C)=CCC[C@](C)(O)[C@H]1CC[C@]2(C)[C@@H]1C(=O)C[C@@H]1[C@@]3(C)CCC(=O)C(C)(C)[C@@H]3[C@@H](O)C[C@]12C | Active | Active | – | – | – | Dose-dependent effect | – |
| CC(C)=CCC[C@](C)(O)[C@H]1CC[C@]2(C)[C@@H]1[C@H](O)C[C@@H]1[C@@]3(C)CC[C@H](O[C@@H]4O[C@H](CO)[C@@H](O)[C@H](O)[C@H]4O[C@@H]4O[C@H](CO)[C@@H](O)[C@H](O)[C@H]4O)C(C)(C)[C@@H]3CC[C@]12C | – | – | Toxic | Active | Active | Dose-dependent effect | Active |
| CC(C)(O)/C=C/C[C@](C)(O)[C@H]1CC[C@]2(C)[C@@H]1C(=O)C[C@@H]1[C@@]3(C)CCC(=O)C(C)(C)[C@@H]3[C@@H](O)C[C@]12C | Active | Active | – | – | – | Dose-dependent effect | – |
